Bioassay records deposited in PubChem BioAssay by Johns Hopkins Ion Channel Center.
Sampled rows, rich in hits. Any-hit rate of the full collection: about 2.3%.
TRPC6 act – mouse TRPC6 channel activation; AID 2550; HEK293-TRPC6 membrane potential dye fluorescence; stronger effect = higher value; B-score at 10 µM; Q61143; hit rate 0.13% among 310,000;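 active = B-score of the integrated fluorescence ratio above library mean plus 3 SD, and starting fluorescence ratio within library mean plus 5 SD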;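 note: higher score means more depolarization so channel activation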
TRPC4 PAM – allosteric potentiators of mouse TRPC4 channel; Q9QUQ5; HEK293 TRPC4beta/mu-opioid, DAMGO EC20, Fluo-4 Ca2+ flux; stronger effect = higher value; B-score at 10 µM; hit rate 0.42% among 310,000;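 active = B-score of calcium response area above 5 SD of library B-scores, with initial fluorescence ratio within 5 SD of library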;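 note: B-score of integrated fluorescence ratio over time as area under calcium response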
TRPC6 inh – inhibitors of mouse TRPC6 channel; B-score at 10 µM; HEK293-TRPC6, membrane potential dye, ACh-evoked depolarization; stronger effect = lower value; AID 2553; hit rate 1.1% among 310,000;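 active = B-score under library mean minus 3 SD, initial fluorescence not abnormally high, positive integrated signal ratio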;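 note: B-score derived from integrated fluorescence ratio over the kinetic read; more negative B-score means stronger inhibition of depolarization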
TRPC4 block – TRPC4 (mouse) channel inhibition | Q9QUQ5 | HEK293 TRPC4beta/mu-opioid, DAMGO-evoked Fluo4 calcium flux; stronger effect = lower value | B-score at 10 µM | hit rate 0.39% among 300,000;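 active = B-score over 3 SD under the library average, no early fluorescence shift, positive overall ratio signal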
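Assay system: Stable TRPC4beta/mu-opioid receptor HEK293 cells | Reagent: DAMGO in two steps, submaximal then maximal | Compound dosing: Single concentration per test compound | Signal: Fluo4 Ca2+ flux fluorescence | Evaluation: Per-well B score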
TRPC4 agonist – TRPC4 (mouse) channel activation; Q9QUQ5; HEK293 TRPC4beta/mu-opioid, Fluo4 calcium fluorescence; stronger effect = higher value; B-score at 10 µM; hit rate 0.49% among 310,000;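 active = B-score above 5 SD of library B-scores, and initial fluorescence ratio not above library mean plus 5 SD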;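 note: positive B-score marks a calcium rise read as TRPC4 activation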
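Assay system: HEK293 stable line with TRPC4beta plus mu-opioid receptor; schedule: 45 min room-temperature Fluo4 loading, 110 s read; technique: kinetic Fluo4 calcium fluorescence; evaluation: integrated baseline-normalised fluorescence ratio, converted to per-well B score; controls: buffer (low) and maximal DAMGO (high)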
TRPC4 sel inh 2 – second selectivity test of TRPC6 inhibitors: effect on mouse TRPC4 | shares compounds with TRPC6 inh | HEK293 TRPC4/MOR, membrane potential dye fluorescence; channel activated by saturating DAMGO dose | inhibition, % at 10 µM | hit rate 42% among 920 | AID 2776;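 active = compounds whose fluorescence signal differed from control wells by over 3 SD, either direction, in both duplicate plates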
TRPC4 spec – tests whether TRPC6 inhibitors also affect mouse TRPC4 | hit rate 61% among 920 | shares compounds with TRPC6 inh | AID 2777 | HEK293 TRPC4/mu-opioid, membrane potential fluorescence | activity change, negative = inhibition, % at 10 µM;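 active = rise or fall in signal beyond 3 SD of buffer-only wells in both replicate plates, either sign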;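 note: integrated kinetic ratio of fluorescence range over baseline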
HEK293 MPD ctr 2-1 – second check of TRPC6 inhibitor effects in parental HEK293 cells | shares compounds with TRPC6 inh | parental HEK293 membrane potential dye fluorescence; maximal acetylcholine challenge after compound addition | signal change vs control, % at 10 µM | hit rate 31% among 920;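 active = membrane potential signal moving either way by over 3 SD of the maximum-effect control, in both duplicate plates, meaning non-specific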
HEK293 MPD ctr-1 – parental HEK293 nonspecific activity of TRPC6 inhibitors; shares compounds with TRPC6 inh; parental HEK293 membrane potential dye fluorescence; membrane potential signal change, % at 10 µM; hit rate 60% among 920; AID 2780;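 active = membrane potential signal shifting up or down by more than 3 SD of buffer-only wells, on both duplicate plates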
HEK293 MPD ctr-2 – counter-screen for TRPC6 modulators: effect in parental HEK293 cells | shares compounds with TRPC6 inh | membrane potential dye fluorescence | membrane potential signal change, % at 10 µM | hit rate 51% among 2,400 | AID 488924;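 active = membrane potential signal moves up or down beyond 5 SD from buffer-only wells, on both duplicate plates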
HEK293 MPD ctr 2-2 – second counter-screen for TRPC6 modulators: effect in parental HEK293 cells | shares compounds with TRPC6 inh | hit rate 14% among 2,400 | inhibition, % at 10 µM | membrane potential dye fluorescence; after compound, maximal acetylcholine stimulation | AID 488926;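 active = membrane potential signal drops by more than 5 SD from the mean control signal, in both duplicate plates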;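 note: plate controls were acetylcholine ECmax control wells for no effect and buffer only wells for full effect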
TRPC4 ctr mod – mouse TRPC4 off-target activity of TRPC6 modulators. shares compounds with TRPC6 inh. HEK293 TRPC4/mu-opioid, membrane potential fluorescence. percent change from control (negative = decrease, positive = increase), % at 10 µM. hit rate 69% among 2,400. AID 488927;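 active = membrane potential signal moved up or down beyond 5 SD of buffer control wells, in both duplicate plates, actives on both sides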;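 note: plate controls were assay buffer wells for no effect and DAMGO maximal-effect wells for full effect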
TRPC4 ctr inh 2 – second selectivity test of TRPC6 modulators against mouse TRPC4 | shares compounds with TRPC6 inh | HEK293 TRPC4/mu-opioid, membrane potential dye fluorescence; stimulated with maximal-effect DAMGO | inhibition, % at 10 µM | hit rate 55% among 2,400 | AID 488928;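 active = drop in membrane potential signal beyond 5 SD of the control wells in both duplicate plates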;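 note: TRPC4 counter screen for TRPC6 hits run under conditions tuned for TRPC6 not TRPC4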
TRPC6 block conf – mouse TRPC6 inhibitor confirmation; shares compounds with TRPC6 inh; HEK293-TRPC6, membrane potential dye, ACh-evoked depolarization; inhibition, % at 10 µM; hit rate 43% among 3,300;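 active = fluorescence ratio falls more than 5 SD below the full-stimulation control mean, in both duplicate runs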;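 note: integrated fluorescence ratio of peak minus minimum over baseline after agonist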
TRPC6 act conf – confirmation of mouse TRPC6 activators | shares compounds with TRPC6 inh | HEK293-TRPC6 membrane potential dye fluorescence, FDSS | activation, % at 10 µM | hit rate 11% among 2,800 | AID 488961;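 active = ratio signal rise beyond 5 SD above unstimulated control wells' mean, seen in both duplicate runs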;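 note: plate controls were buffer EC0 wells for no effect and acetylcholine ECmax response for full effect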
Numbers without * were called inactive; i = inactive; · = not tested or not shown.

SMILES | TRPC6 act | TRPC4 PAM | TRPC6 inh | TRPC4 block | TRPC4 agonist | TRPC4 sel inh 2 | TRPC4 spec | HEK293 MPD ctr 2-1 | HEK293 MPD ctr-1 | TRPC6 block conf | TRPC6 act conf | others
CCOc1c(OC)ccc2c3c(c(=O)oc12)CCCC3 | i | i | i | i | i | · | · | · | · | · | ·
N#CC1=C(N)OC2=C(CC/C2=C\c2ccccc2)C1c1ccccc1 (configuration not stated) | 27* | 13* | i | i | i | · | · | · | · | i | 48%* | HEK293 MPD ctr-2=576%*;HEK293 MPD ctr 2-2=i;TRPC4 ctr mod=21%*;TRPC4 ctr inh 2=i
NCCSc1c(-c2ccccc2)[nH]c2ccccc12 | i | i | -5.3* | i | i | · | · | · | · | 52%* | i | HEK293 MPD ctr-2=i;HEK293 MPD ctr 2-2=i;TRPC4 ctr mod=i;TRPC4 ctr inh 2=57%*
Oc1ccccc1Oc1ncc(Br)c(N2CCOCC2)n1 | i | i | -7.2* | i | i | i | i | i | i | i | i
O=C(NC1CCCC1)C(c1ccncc1)N(CCCN1CCOCC1)C(=O)c1ccc(-c2ccccc2)[nH]1 (configuration not stated) | i | i | -5.1* | i | i | · | · | · | · | i | i | HEK293 MPD ctr-2=i;HEK293 MPD ctr 2-2=i;TRPC4 ctr mod=i;TRPC4 ctr inh 2=36%*
Cc1ccc(C)c2[nH]c(=O)c(C(c3nnnn3CCc3ccccc3)N3CCOCC3)cc12 (configuration not stated) | i | i | i | i | i | · | · | · | · | · | ·
CCCCn1c(N)c(N(CCOC)C(=O)c2ccc(-n3c(C)ccc3C)cc2)c(=O)[nH]c1=O | i | i | i | i | i | · | · | · | · | · | ·
COc1ccc(Cl)cc1NC(=O)CN1C(=O)NC2(CCCC2)C1=O | i | i | i | i | i | · | · | · | · | · | ·
COC(=O)CSc1nnc(SCc2ccc(OC)cc2)s1 | i | i | -5.5* | i | i | · | · | · | · | i | i | HEK293 MPD ctr-2=i;HEK293 MPD ctr 2-2=i;TRPC4 ctr mod=i;TRPC4 ctr inh 2=i
COc1ccc(CCNC(=O)c2cc3c(=O)n4ccccc4nc3n(CCN3CCOCC3)c2=N)cc1 | i | i | -5.7* | i | i | · | · | · | · | i | i | HEK293 MPD ctr-2=i;HEK293 MPD ctr 2-2=i;TRPC4 ctr mod=74%*;TRPC4 ctr inh 2=86%*
CN(C)CCCN(C(=O)c1ccc2c(c1)CCCC2)c1nc2cc3c(cc2s1)OCO3 | i | i | i | i | i | · | · | · | · | · | ·
CCOC(=O)CN1C(=O)C(=O)N(Cc2c(Cl)cccc2Cl)C1=O | i | i | -5.6* | i | i | · | · | · | · | i | i | HEK293 MPD ctr-2=i;HEK293 MPD ctr 2-2=i;TRPC4 ctr mod=i;TRPC4 ctr inh 2=i
CCOc1ccc2[nH]c(=O)c(CN(CCN3CCCC3)C(=S)Nc3ccccc3OC)cc2c1 | i | i | i | i | i | · | · | · | · | · | ·
COc1ccc(CCC(=O)OCC(=O)Nc2ccccc2OC(F)F)cc1OC | i | i | i | i | i | · | · | · | · | · | ·
Cc1ccc(-n2nc(C(=O)NCc3ccco3)c3c4ccccc4n(C)c3c2=O)cc1 | i | i | i | i | i | · | · | · | · | · | ·
